Measured values as given in PMC3528827 (ACS chemical biology, 2012).

Key:
S1P3 [1] = molecular target: T1, S1P3 (Homo sapiens, UniProt Q99500); experiment: Ligand-induced ERK phosphorylation; type: cell-based; conditions: for ERK phosphorylation response: WT S1P3 Jump-In CHO cells
Outline: (§1)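 Jump-In TI CHO-K cells carrying N-terminal triple-HA-tagged WT or point-mutant S1P3, stably retargeted and selected 4 weeks with blasticidin 10 μg/mL. Serum-starved 4 h, then exposed 5 min to increasing agonist. For antagonism, 1 uM antagonist was added 15 min beforehand or premixed with agonist. Phospho-p44/42 MAPK (Thr202/Tyr204) measured by sandwich ELISA; EC50 fitted from dose-response curves.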

[2] = molecular target: WT, W256L, and F263L mutant S1P3 (Homo sapiens, UniProt Q99500); experiment: [33P]S1P radioligand binding and competition, Jump-In CHO cells; conditions: 0.1 nM [33P]S1P, W256L and F263L Jump-In cell lines (all cell lines)
Outline: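 Jump-In TI CHO-K cells (5 × 105) stably expressing WT, W256L or F263L S1P3, serum-starved 4 h. Incubated 30 min at 4 °C with 0.1 nM [33P]S1P plus increasing competitor in 20 mM Tris-HCl pH 7.5, NaCl, NaF, EDTA, Na3VO4, 0.5% fatty-acid-free BSA and protease inhibitors. Washed three times cold, lysed in 0.5% SDS, scintillation-counted. Normalized to each line's uncompeted binding (100%).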

[3] = system: full panel of S1P receptors; experiment: Profiling against the full panel of S1P receptors; type: cell-based; conditions: Supporting Table S3
Solubility = type: physicochemical
[4] = Stability in biological systems; type: in vitro ADME
[5] = system: panel of 55 GPCRs, ion channels, and transporters; experiment: Ricerca profiling panel
R114A mutant S1P3 = R114A mutant S1P3 (Homo sapiens, UniProt Q99500, R114A); experiment: ERK phosphorylation, R114A mutant S1P3 Jump-In CHO cells; type: cell-based; conditions: R114A mutant vs WT
Outline: as §1

M98A mutant S1P3 = M98A mutant S1P3 (Homo sapiens, UniProt Q99500, M98A); experiment: ERK phosphorylation, M98A mutant S1P3 Jump-In CHO cells; type: cell-based
Outline: as §1

F263L S1P3 [6] = molecular target: T2, F263L S1P3 (Homo sapiens, UniProt Q99500, F263L); experiment: ERK phosphorylation, F263L mutant S1P3; type: cell-based; conditions: ERK phosphorylation assay, vs WT
Outline: as §1

W256L S1P3 = W256L S1P3 (Homo sapiens, UniProt Q99500, W256L); experiment: ERK phosphorylation, W256L mutant S1P3; type: cell-based; conditions: ERK phosphorylation assay, vs WT
Outline: as §1

F263L S1P3 [7] = molecular target: T2, F263L S1P3; experiment: MAPmates multiplex assay pERK1/2; type: cell-based
S1P3 [8] = molecular target: T1, S1P3; experiment: Receptor assays coupled to Gi and Gq; type: cell-based; conditions: ERK phosphorylation, calcium flux, β-arrestin, NFAT-β-lactamase assays
S1P3 [9] = molecular target: T1, S1P3; experiment: S1P3-NFAT β-lactamase reporter; type: cell-based; conditions: S1P3-CHO cells, calcium flux dependent β-lactamase assay
Outline: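 CHO cells stably expressing human S1P3 and an NFAT-β-lactamase reporter, plated at 1 × 10^6/mL in phenol red-free DMEM with 0.5% charcoal/dextran FBS and held overnight at 37°C, 5% CO2. S1P dilution series plus six fixed allosteric-agonist levels (EC0–EC80), single-agonist controls, 4 h at 37°C. β-Lactamase FRET substrate with probenecid added, 2 h at room temperature. Read at ex 405 / em 535 and 460 nm. Mean ± SEM.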

S1P1 = conditions: read-out: S1P1 EC50; in vitro; cited from earlier work
S1P2 = conditions: read-out: S1P2 EC50; in vitro; cited from earlier work
S1P4 = conditions: read-out: S1P4 EC50; in vitro; cited from earlier work
S1P5 = conditions: read-out: S1P5 EC50; in vitro; cited from earlier work
[10] = ERK phosphorylation, SPM-242 at 1 uM

Chain of WT, W256L, and F263L mutant S1P3 (Q99500 whole entry W256L/F263L): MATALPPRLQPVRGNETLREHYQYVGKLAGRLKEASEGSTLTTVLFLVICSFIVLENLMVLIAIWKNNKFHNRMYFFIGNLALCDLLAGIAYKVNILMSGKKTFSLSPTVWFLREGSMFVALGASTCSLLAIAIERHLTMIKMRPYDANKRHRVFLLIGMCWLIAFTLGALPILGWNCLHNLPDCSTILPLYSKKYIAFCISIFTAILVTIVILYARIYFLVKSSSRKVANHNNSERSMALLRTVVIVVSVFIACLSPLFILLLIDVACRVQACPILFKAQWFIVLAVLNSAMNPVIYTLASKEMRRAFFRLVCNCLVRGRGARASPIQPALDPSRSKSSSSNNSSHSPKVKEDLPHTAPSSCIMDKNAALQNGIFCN
T2 sequence (Q99500 whole entry F263L): as the sequence (Q99500 whole entry W256L/F263L) above, with L256W counted along it
T1 sequence (Q99500 whole entry): as the sequence (Q99500 whole entry W256L/F263L) above, with L256W, L263F counted along it
Chain of M98A mutant S1P3 (Q99500 whole entry M98A): as the sequence (Q99500 whole entry W256L/F263L) above, with M98A, L256W, L263F counted along it
Chain of R114A mutant S1P3 (Q99500 whole entry R114A): as the sequence (Q99500 whole entry W256L/F263L) above, with R114A, L256W, L263F counted along it
Chain of W256L S1P3 (Q99500 whole entry W256L): as the sequence (Q99500 whole entry W256L/F263L) above, with L263F counted along it

| agonist efficacy: maximum level of ERK phosphorylation compared with S1P (S1P3 [1]; WT S1P3 Jump-In stable CHO cells) | ERK phosphorylation response (R114A mutant S1P3) | effect of W256L mutation on ligand-induced receptor activation (W256L S1P3) | signalling bias compared to S1P (S1P3 [8]) | response on co-application of S1P and CYM-5541 (S1P3 [9]) | SMILES | right-shift of the concentration response curve of S1P (S1P3 [1]; [10]) | shift of the concentration response curve of CYM-5541 (S1P3 [1]; [10]) | competition for [33P]S1P binding [2] | selectivity among S1P receptors [3] | solubility (Solubility) | stability of phosphate-ester bond [4] | ERK phosphorylation response (S1P3 [1]) | activity in Ricerca profiling panel [5] | ERK phosphorylation response (M98A mutant S1P3) | effect of F263L mutation on ligand-induced receptor activation (F263L S1P3 [6]) | receptor activation (pERK1/2) compared to WT S1P3 (F263L S1P3 [7]) | EC50 (S1P1) | EC50 (S1P2) | EC50 (S1P4) | EC50 (S1P5) |
| --- | --- | --- | --- | --- | --- | --- | --- | --- | --- | --- | --- | --- | --- | --- | --- | --- | --- | --- | --- | --- |
| – | – | – | – | – | NC(CO)(CCc1ccc(Sc2cccc(O)c2)cc1Cl)COP(=O)(O)O (single isomer, unassigned; (+)) [SPM-242, (+)-2-amino-4-(2-chloro-4-((3-hydroxyphenyl)thio)phenyl)-2-(hydroxymethyl)butyl dihydrogen phosphate] | 152 fold | 6 fold | reversed [^33P]S1P binding competitively in a dose dependent manner | selective for S1P3 | low solubility | extremely labile | – | – | – | – | – | – | – | – | – |
| full agonist | comparable for WT and R114A | did not affect | no such differences were observed | additive and no synergy was observed | O=C(c1cc(C2CC2)on1)N(C1CCCCC1)C1CCCCC1 [CYM-5541, N,N-dicyclohexyl(5-cyclopropylisoxazol-3-yl)carboxamide] | – | – | unable to compete | – | low solubility | – | agonist dose-dependent ERK phosphorylation | no significant activities | agonist dose-dependent ERK phosphorylation | shifted CYM-5541-induced receptor activation | significantly diminished receptor activation | > 10 µM | > 50 µM | > 50 µM | > 25 µM |
| – | unable to respond | did not affect | – | – | CCCCCCCCCCCCC/C=C/[C@@H](O)[C@@H](N)COP(=O)(O)O [S1P, Sphingosine 1-phosphate, reference compound] | – | – | competitively reversed in a dose dependent manner | – | – | – | agonist dose-dependent ERK phosphorylation | – | agonist dose-dependent ERK phosphorylation | not S1P-induced activation | – | – | – | – | – |
